This note sets out measurements from ChEMBL document CHEMBL1130245, “Syntheses and photodynamic activities of novel trisulfonated zinc phthalocyanine derivatives” (1997).

Assay [1] concerns Mus musculus. Kind of assay: Medium edema caused with EMT-6 tumor at drug dose 5 umol kg e-1, at light dose 400 J cme-2, and at time period of 48 hr.; ++ = Medium edema. It counts as functional, organism-based. The note with it: tested as the Zn salt or complex. The gist of the method:
(§1)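 Male BALB/c mice (18-22 g), depilated; 2 × 10^5 EMT-6 cells implanted intradermally on each hind thigh; used 6-8 days later (tumors 3-5 mm diameter, 2-3 mm thick). Dye in PBS given iv (2-20 µmol kg-1); 24 or 48 h later one tumor illuminated with 650-700 nm xenon-lamp light, the other left as control. Edema scored 24 h post-PDT.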

The species entered for assay [2] is Mus musculus. Description: Percent necrosis with EMT-6 Tumor in BALB/c mice at drug dose 5 umol kg e-1, at light dose 400 J cme-2, and at time period of 24 hr. It counts as functional. A digest of the protocol:
as §1

The species named for assay [3] is Mus musculus. Description: Percent regression with EMT-6 Tumor in BALB/c mice at drug dose 2 umol kg e-1, at light dose 400 J cme-2, and at time period of 24 hr. It is filed as functional. A digest of the protocol:
as §1

Assay [4] is filed under the species Mus musculus. Description: Percent necrosis with EMT-6 Tumor in BALB/c mice at drug dose 5 uMol kg e-1, at light dose 400 J cme-2, and at time period of 24 hr. It is filed as functional. The gist of the method:
as §1

For assay [5], the species on record is Mus musculus. Description: Percent necrosis with EMT-6 Tumor in BALB/c mice at drug dose 2 umol kg e-1, at light dose 400 J cme-2, and at time period of 24 hr. It counts as functional. A digest of the protocol:
as §1

For assay [6], the species on record is Mus musculus. Kind of assay: Percent regression with EMT-6 Tumor in BALB/c mice at drug dose 5 umol kg e-1, at light dose 400 J cme-2, and at time period of 48 hr. It counts as functional. The gist of the method:
as §1

The nature of assay [7]: (§2) Light dose to inactivate 90% of mouse mammary tumor cells (EMT-6) incubated with 1 uM dye for a period of 1 hour. It counts as functional. A digest of the protocol: (§3)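 EMT-6 mouse mammary tumor cells, 15 × 10^3 per well, were grown overnight in Waymouth's with 15% FBS and incubated at 37 °C with dye at 1 µM in Waymouth's 1% FBS (1 h for line 1, 24 h for line 2). Cells were rinsed and exposed to 660-700 nm red light at 10 mW cm-2 (1.5-30 J cm-2). MTT read at 595 nm next day; LD90 extrapolated from survival curves; 8 replicates per light dose, ≥3 experiments.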

Assay [8] concerns Mus musculus. Description: Medium edema caused with EMT-6 tumor at drug dose 2 umol kg e-1, at light dose 400 J cme-2, and at time period of 24 hr.; ++ = Medium edema. It is filed as functional, organism-based. The following applies: tested as the Zn salt or complex. A digest of the protocol: as §1
The nature of assay [9]: (§4) Light dose to inactivate 90% of mouse mammary tumor cells (EMT-6) incubated with 1 uM dye for a period of 24 hour. It counts as functional. The gist of the method: as §3
For assay [10], the species on record is Mus musculus. Description: Percent necrosis with EMT-6 Tumor in BALB/c mice at drug dose 5 umol kg e-1, at light dose 400 J cme-2, and at time period of 48 hr. It counts as functional. The gist of the method:
as §1

The test system of assay [11] is Mus musculus. Kind of assay: Medium edema caused with EMT-6 tumor at drug dose 5 umol kg e-1, at light dose 400 J cme-2, and at time period of 24 hr; ++ = Medium edema. It counts as functional, organism-based. The following applies: tested as the Zn salt or complex. The gist of the method:
as §1

The species named for assay [12] is Mus musculus. Kind of assay: Percent regression with EMT-6 Tumor in BALB/c mice at drug dose 5 umol kg e-1, at light dose 400 J cme-2, and at time period of 24 hr.
Assay [13] is filed under the species Mus musculus. Kind of assay: Percent necrosis with EMT-6 Tumor in BALB/c mice at drug dose 5 umol kg e-1, at light dose 300 J cme-2, and at time period of 24 hr. It is filed as functional. A digest of the protocol: as §1
The species entered for assay [14] is Mus musculus. Description: Percent regression with EMT-6 Tumor in BALB/c mice at drug dose 5 umol kg e-1, at light dose 300 J cme-2, and at time period of 24 hr. It is filed as functional. A digest of the protocol: as §1
The test system of assay [15] is Mus musculus. Kind of assay: Medium edema caused with EMT-6 tumor at drug dose 5 umol kg e-1, at light dose 400 J cme-2, and at time period of 48 hr; ++ = Medium edema. It is filed as functional, organism-based. The note with it: tested as the Zn salt or complex. The gist of the method: as §1
In assay [16] the test system is Mus musculus. Description: Medium edema caused with EMT-6 tumor at drug dose 2 umol kg e-1, at light dose 400 J cme-2, and at time period of 24 hr; ++ = Medium edema. It is filed as functional, organism-based. The following applies: tested as the Zn salt or complex. The gist of the method: as §1
For assay [17], the species on record is Mus musculus. Description: Percent regression with EMT-6 Tumor in BALB/c mice at drug dose 5 umol kg e-1, at light dose 400 J cme-2, and at time period of 24 hr. It counts as functional. The gist of the method: as §1
Assay [18] deals with Mus musculus. Kind of assay: Light […] edema caused with EMT-6 tumor at drug dose 5 umol kg e-1, at light dose 400 J cme-2, and at time period of 24 hr; + = Light edema. The note with it: tested as the Zn salt or complex. It is filed as functional, organism-based. The gist of the method:
as §1

Assay [19] is filed under the species Mus musculus. Described as §2. It counts as functional. The following applies: tested as the Zn salt or complex. A digest of the protocol: as §3
For assay [20], the species on record is Mus musculus. Described as §4. It counts as functional. The following applies: tested as the Zn salt or complex. The gist of the method: as §3
Assay [21] deals with Mus musculus. Description: Medium edema caused with EMT-6 tumor at drug dose 2 umol kg e-1, at light dose 400 J cme-2, and at time period of 24 hr. It is filed as functional, organism-based. The note with it: tested as the Zn salt or complex. The gist of the method: as §1
For assay [22], the system named is Mus musculus. Kind of assay: Medium edema caused with EMT-6 tumor at drug dose 5 umol kg e-1, at light dose 300 J cme-2, and at time period of 24 hr.; ++ = Medium edema. The following applies: tested as the Zn salt or complex. It counts as functional, organism-based. A digest of the protocol: as §1
The mark [23] stands for this setting: tested as the Zn salt or complex.

Take `O=S(=O)(O)c1ccc2c(c1)-c1nc-2nc2[n-]c(nc3nc(nc4[n-]c(n1)c1ccc(S(=O)(=O)O)cc41)-c1ccc(S(=O)(=O)O)cc1-3)c1ccc(S(=O)(=O)O)cc21.[Zn+2]`: the Edema entry with Mus musculus [1] and in the assay on Mus musculus [8] was “Medium edema” each time. Moreover, the Necrosis response in the assay filed under Mus musculus [2] was 91%; in the assay filed under Mus musculus [5] it was 12%; in the assay listed under Mus musculus [10] it was 50%. For the same compound, the Regression response in the assay listed under Mus musculus [3] is 12%; in the assay listed under Mus musculus [4] it was 91%; in the assay filed under Mus musculus [6], 38%. The results for the LD90 in assay [7] and in [9] were above 30 J cm**-2 and 14 J cm**-2, respectively.
As for `O=S(=O)(O)c1ccc2c(c1)-c1nc-2nc2[n-]c(nc3nc(nc4[n-]c(n1)c1ccc(S(=O)(=O)O)cc41)-c1ccccc1-3)c1ccc(S(=O)(=O)O)cc21.[Zn+2]`, in the assay filed under Mus musculus [2], the Necrosis response was 12%. For the same compound, the Edema result in the assay on Mus musculus [11] is on record as “Medium edema”. The Regression response in the assay filed under Mus musculus [12] is listed as 0%. The LD90 in assay [7] is recorded as 29 J cm**-2; in [9], 5 J cm**-2.
`CC(C)(C)c1ccc2cc3c(cc2c1)-c1nc-3nc2[n-]c(nc3nc(nc4[n-]c(n1)c1cc(S(=O)(=O)O)ccc41)-c1cc(S(=O)(=O)O)ccc1-3)c1cc(S(=O)(=O)O)ccc21.[Zn+2]`: the Necrosis response in the assay listed under Mus musculus [2] is 100%; in the assay listed under Mus musculus [5] it was 60%; in the assay filed under Mus musculus [13], 71%; in the assay filed under Mus musculus [10], 87%. For the same compound, the Regression response is 60% in the assay listed under Mus musculus [3], 87% in the assay filed under Mus musculus [6], 43% in the assay listed under Mus musculus [14] and 86% in the assay listed under Mus musculus [17]. The LD90 in [7] turned out to be 21 J cm**-2; in [9], 2.5 J cm**-2. Besides, the Edema entry in the assay on Mus musculus [15] and with Mus musculus [16] was “Medium edema” each time.
On to `O=S(=O)(O)c1ccc2c(c1)-c1nc-2nc2[nH]c(nc3nc(nc4[nH]c(n1)c1ccc(S(=O)(=O)O)cc41)-c1nc(-c4ccccc4)c(-c4ccccc4)nc1-3)c1ccc(S(=O)(=O)O)cc21`, for which the Necrosis response in the assay listed under Mus musculus [2] (setting [23]) stood at 25%. Also, the Edema result with Mus musculus [18] is reported as “Light edema”. Further, the Regression response in the assay listed under Mus musculus [12] (setting [23]) was found to be 0%. Besides, the LD90 was above 30 J cm··-2 in the assay filed under Mus musculus [19] and 19.5 J cm··-2 in the assay filed under Mus musculus [20].
As to `CC(C)(C)c1ccc2c(c1)-c1nc-2nc2[n-]c(nc3nc(nc4[n-]c(n1)c1cc(S(=O)(=O)O)ccc41)-c1cc(S(=O)(=O)O)ccc1-3)c1cc(S(=O)(=O)O)ccc21.[Zn+2]`, the Necrosis response was 100% in the assay filed under Mus musculus [2], 50% in the assay filed under Mus musculus [5], 12% in the assay listed under Mus musculus [13] and 37% in the assay filed under Mus musculus [10]. The Regression response in the assay filed under Mus musculus [3] is given as 33%; in the assay listed under Mus musculus [6], 37%; in the assay filed under Mus musculus [14], 0%; in the assay filed under Mus musculus [17], 90%. For the same compound, the LD90 in assay [7] is on record as above 30 J cm**-2; in [9] it was 2.5 J cm**-2. The Edema result in the assay with Mus musculus [21] and with Mus musculus [22] was “Medium edema” throughout.
